Screening results: PubChem, several laboratories
AI-2 QS mod: Vibrio harveyi AI-2 quorum sensing modulation; 300,000 compounds, 0.4% hits; activity change, % at 7.5 µM; Vibrio harveyi JMH597 AI-2 luminescence/OD600 ratio, 9 h; active compounds read low; strain lacks LuxN and CqsS sensors; 0 = neutral-control median; in the data active = activity change below about -75%, passing the limit was not always enough;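 note: luminescence divided by OD600 gain over 9 h not by final OD600 alone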
bovine MsrA act: activators of bovine methionine sulfoxide reductase A. purified bovine MsrA, absorbance read-out. activation, % at 10.6 µM. 360,000 compounds, 0.3% hits. AID 602163; in the data active = activation above about 7.5%;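 note: 0% = vehicle and 100% = reference activator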
HTR2A ag: agonists of mouse serotonin 5-HT2A receptor (HTR2A); CHO-K1 mHTR2A beta-arrestin complementation, luminescence; percent of 30 µM serotonin response; activation, % at 7.6 µM; 360,000 compounds, 0.66% hits; AID 624169;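 active = activation above a run cutoff, the mean activation of all tested compounds plus 3 SD, cut at about 14% in these data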;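 note: 0% = plate median of compound wells and 100% = 30 µM serotonin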
Target sequence (P35363 whole entry, looked up): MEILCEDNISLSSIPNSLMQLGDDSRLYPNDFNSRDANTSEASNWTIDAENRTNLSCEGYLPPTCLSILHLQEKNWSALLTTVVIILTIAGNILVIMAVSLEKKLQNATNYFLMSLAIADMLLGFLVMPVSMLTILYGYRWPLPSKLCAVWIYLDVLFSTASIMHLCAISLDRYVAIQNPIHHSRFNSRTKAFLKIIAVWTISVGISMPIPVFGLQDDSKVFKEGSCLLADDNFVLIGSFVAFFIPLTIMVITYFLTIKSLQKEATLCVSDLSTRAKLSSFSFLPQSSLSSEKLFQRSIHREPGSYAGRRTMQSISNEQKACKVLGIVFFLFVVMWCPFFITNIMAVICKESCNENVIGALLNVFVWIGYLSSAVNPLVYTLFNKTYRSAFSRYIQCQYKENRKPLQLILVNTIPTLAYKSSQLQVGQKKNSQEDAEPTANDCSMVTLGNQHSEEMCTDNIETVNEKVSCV
MsrA inhibitor: inhibitors of bovine MsrA; inhibition, % at 15.5 µM; AID 651718; 360,000 compounds, 0.75% hits; purified bovine MsrA, absorbance read-out; in the data active = inhibition above about 4.5%;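 note: 0% = vehicle wells with enzyme and 100% = reference inhibitor wells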
Tb MetRS inh: Trypanosoma brucei MetRS inhibition; AID 624268; inhibition, % at 11.9 µM; 360,000 compounds, 0.4% hits; purified T. brucei MetRS, ATP depletion, Kinase-Glo luminescence;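 active = inhibition above a per-plate cutoff of the control wells' mean inhibition plus 3 SD, cut at about 5.5% in these data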;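 note: 0% = DMSO wells median and 100% = median of wells with control inhibitor compound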
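Material – parasite MetRS enzyme · Medium – HEPES-MgCl2-KCl buffer plus DTT, spermine, BSA, pyrophosphatase · Reagent – ATP, methionine and E. coli bulk tRNA substrates · Times – 15 min enzyme-compound preincubation, 2 h reaction, 10 min detection, 25 °C · Measured by – luminescence of leftover ATP · Evaluation – percent inhibition relative to median high and low control wells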
AHR activator: activators of human aryl hydrocarbon receptor; AHR-responsive luciferase reporter cells, luminescence; activation, % at 5 µM; P35869; 320,000 compounds, 2.5% hits; in the data active = activation above about 47%;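 note: 0% = vehicle wells and 100% = reference agonist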
* hit, by the source's call; / = not tested or not shown. Only some compounds are listed: those with a hit (about 4.4% of all), similar ones and a draw of the others.

SMILES | AI-2 QS mod | bovine MsrA act | HTR2A ag | MsrA inhibitor | Tb MetRS inh | AHR activator
Cc1cccc(C)c1NC(=S)NC(=O)c1ccc(Br)o1 | 15 | -3 | -5 | 1 | 0 | 69*
COc1ccccc1NC(=O)C(=O)N/N=C/c1cccs1 | 24 | -8 | -3 | 2 | -1 | 47*
O=C(N/N=C\c1cn[nH]c1-c1ccccc1)c1cccnc1 | 4 | -1 | 1 | 1 | 0 | 72*
CCOC(=O)N1CCC(Nc2c(-c3ccccc3)c(=O)c2=O)CC1 | 21 | -3 | 1 | 3 | 0 | -2
CC(C)n1c(O)c(/C=C2\C=NN=C2c2ccccc2)sc1=S | 2 | -3 | -2 | 0 | 0 | 64*
COCCn1nnnc1C(c1cc2cc(C)ccc2[nH]c1=O)N1CCc2ccccc21 (centres undefined) | 9 | -12 | 13 | 1 | -3 | 65*
O=C(Nn1c(-c2ccccc2)nc2ccccc2c1=O)c1cccs1 | 15 | -1 | 0 | 1 | 0 | 51*
Cc1ccc(Sc2ncccc2C(=O)O)cc1 | -80* | -4 | 3 | 0 | 0 | 1
CCN(CC)CC(O)CNc1ccnc2c(Cl)ccc(Cl)c12 (centres undefined) | / | -2 | 1 | 1 | 0 | /
COc1cccc2c1OCC/C2=N\NC(=O)COc1ccccc1C | 16 | -14 | -2 | 2 | -1 | 48*
COc1cccc(-c2nc(-c3ccc(NC(=O)Cc4ccccc4OC)cc3)no2)c1 | / | -13 | 0 | / | -2 | /
Cc1nc(NC2=NCN(Cc3cccnc3)CN2)nc2ccccc12 | / | 0 | -1 | 0 | 0 | /
CN1C(=O)C2(Oc3ccccc3C3CC(c4ccccc4)=NN32)c2ccccc21 (centres undefined) | 14 | -4 | -2 | / | 0 | 54*
Cc1ccc(C(=O)N/C(=C\c2cn(C)c3ccccc23)C(=O)OCCN(C)C)cc1 | -8 | -3 | -6 | 1 | -1 | 46
Fc1ccc(/C=N/Nc2nc3ccccc3[nH]2)cc1F | -39 | -4 | -2 | 3 | 2 | 49*
C/C(=N\Nc1c(Cl)c(Cl)nc(C(=O)O)c1Cl)c1ccc(O)cc1 | -11 | -7 | -1 | 3 | -1 | 50*
O=C(NNC(=S)NC(=O)c1ccc(Br)cc1)c1cccc([N+](=O)[O-])c1 | 45 | 4 | 3 | 1 | 0 | 53*
CC(=O)c1c(C)n([O-])c2ccc(C)cc2[n+]1=O | 3 | -12 | 2 | 1 | -2 | 60*
CCC(C)(C)C1CCC(=NNc2nc3ccccc3[nH]2)CC1 (centres undefined) | 11 | -7 | -5 | 0 | 0 | 50*
CCc1ccc(NC(=O)C2CC(=O)N(C(C)C)C2)cc1 (centres undefined) | 43 | -1 | -6 | -1 | 0 | 78*
Cc1ccc(CNc2nc3ccccc3s2)s1 | -55 | 4 | -7 | -2 | 0 | 68*
CCCN1C(=O)c2[nH]nc(-c3ccccc3)c2C1c1ccc(Br)cc1 (centres undefined) | / | / | / | 0 | / | /
CCc1nc(Nc2ccc3c(c2)OCO3)c2oc3ccccc3c2n1 | 4 | 1 | -4 | 0 | 0 | 96*
Cc1[nH]n(-c2ccccc2)c(=O)c1N=Nc1ccc(F)cc1 | 16 | 0 | 1 | 1 | 0 | 65*
C#CCNC(=O)C1=C[C@@H](C2CCCCC2)C[C@@H](OCc2ccc(CO)cc2)O1 | 16 | -3 | -5 | 0 | 0 | 48*
SMILES | AI-2 QS mod | bovine MsrA act | HTR2A ag | MsrA inhibitor | Tb MetRS inh | AHR activator
CCOC(=O)C1(C)CCCN1C(=O)c1ccc(N(C)C)cc1 (centres undefined) | / | -3 | 0 | -1 | 0 | /
CC1CCN(C(=O)c2ccc3c(c2)OCO3)CC1 | 21 | -6 | 6 | -2 | -1 | 5
NC(=S)N=Nc1c(O)[nH]c2c(Br)cc(Br)cc12 | 13 | -11 | 0 | 2 | -1 | 63*
O=C(Nc1ccc2c(c1)OCCO2)c1ccc(Br)c(S(=O)(=O)N2CCOCC2)c1 | / | -8 | 2 | 0 | -1 | /
O=C1C2=C(Nc3ccccc3SC2c2ccco2)c2ccccc21 (centres undefined) | 4 | -6 | -5 | 1 | -1 | 70*
CCN(CC)S(=O)(=O)c1ccc(N/N=C/c2cc(OC)ccc2O)nc1 | 25 | -5 | -5 | 1 | 0 | 1
CN(C)C(=C(C#N)C#N)N1CCN(c2ccc(Cl)cc2)CC1 | 7 | -2 | 6 | 2 | 0 | 68*
CSc1nc(-c2ccccc2)nc(N)c1C(C)=O | 32 | / | / | / | / | 20
CCOc1ccc(Nc2nc3c(C)cccc3cc2C#N)cc1 | 22 | 0 | -3 | 0 | -1 | 50*
COc1ccc(OCc2cc(C(=O)N3CCCC(CO)C3)no2)c2ccccc12 (centres undefined) | 25 | 7 | -1 | -1 | 0 | 50*
COc1ccc(CNc2cccnc2)c(OC)c1OC | / | -4 | -4 | 0 | -1 | /
CCOc1ccccc1N(CC(=O)NC1CCCCC1)S(=O)(=O)c1ccccc1 | 13 | -10 | 7 | 0 | 3 | 3
O=C1OC(c2ccc(Br)cc2)=N/C1=C\N1CCCCC1 | 22 | -4 | -4 | 0 | -1 | 63*
CC(=O)c1cccc(Nc2nc(-c3cccnc3)cs2)c1 | 16 | 0 | -2 | -1 | 0 | /
COc1ccc(/C=N/NC(=O)Cc2ccc(Cl)cc2)cc1OC | 4 | -5 | -9 | 0 | 0 | 19
COc1ccc(-c2nc(-c3ccccn3)ncc2S(C)(=O)=O)cc1 | 29 | 0 | 6 | 0 | 0 | -3
N#Cc1ccc(S(=O)(=O)N2CCCc3nc(-c4ccc(Br)cc4)ccc32)cc1 | / | / | / | 0 | / | /
O=C(Cc1cn(Cc2ccccc2)c2ccccc12)Nc1ccc(Oc2cccnc2)cc1 | / | / | / | 1 | / | /
O=C(O)Cc1sc(N/N=C\c2ccccc2)nc1-c1ccccc1 | 16 | -5 | -5 | 1 | 0 | 75*
O=C(CSc1nnc(NC(=O)c2ccccc2)s1)NCc1ccco1 | 10 | 2 | 5 | 1 | 0 | 18
C=C1c2cccc(O)c2C(O)=C2C(=O)[C@]3(O)C(O)=C(C(N)=O)C(=O)[C@@H](N(C)C)[C@@H]3[C@@H](O)[C@H]12 | -83* | -4 | 6 | 2 | 1 | 1
O=C(N/N=C/c1ccc(-c2cccc([N+](=O)[O-])c2)o1)c1cccs1 | 24 | -5 | -1 | 1 | 0 | 27
COc1ccc(/C=N/NC(=O)c2cc(-c3ccc4c(c3)OCO4)n[nH]2)cc1OC | 31 | -1 | -2 | 1 | 0 | 73*
O=C(CN1C(=O)S/C(=C/c2cccs2)C1=O)N1CCCC1 | / | -5 | 1 | 3 | -1 | 0
O=C(NC(=S)NCc1ccccc1)c1ccccc1F | -5 | -12 | -1 | 1 | -2 | 0
